Source: PubChem
ERa coact inh: ER-alpha (human) coactivator binding inhibition. TR-FRET ER-alpha LBD / SRC-1 peptide, estradiol-bound. inhibition, % at 25.6 µM. 86,000 compounds, 1.7% hits. P03372; in the data active means inhibition above about 50%;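 further: 0% = receptor plus peptide control and 100% = peptide only without receptor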
Target sequence (P03372 whole entry, looked up, the tested form may be a part): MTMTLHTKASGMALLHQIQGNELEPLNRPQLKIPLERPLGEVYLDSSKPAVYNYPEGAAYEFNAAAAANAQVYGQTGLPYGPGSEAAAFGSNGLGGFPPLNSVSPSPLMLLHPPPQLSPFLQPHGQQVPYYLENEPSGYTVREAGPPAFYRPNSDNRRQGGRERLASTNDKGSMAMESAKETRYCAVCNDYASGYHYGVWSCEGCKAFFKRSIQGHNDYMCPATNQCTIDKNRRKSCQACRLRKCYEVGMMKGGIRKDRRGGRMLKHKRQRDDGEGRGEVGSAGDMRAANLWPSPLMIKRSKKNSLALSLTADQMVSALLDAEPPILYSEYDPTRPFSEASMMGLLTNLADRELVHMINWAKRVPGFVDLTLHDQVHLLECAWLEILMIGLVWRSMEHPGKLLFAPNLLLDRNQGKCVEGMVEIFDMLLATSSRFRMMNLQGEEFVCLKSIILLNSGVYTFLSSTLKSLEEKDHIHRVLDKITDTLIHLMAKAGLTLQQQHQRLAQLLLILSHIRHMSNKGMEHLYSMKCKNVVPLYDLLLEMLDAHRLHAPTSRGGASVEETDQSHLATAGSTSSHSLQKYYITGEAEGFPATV
HUVEC prolif 384: inhibitors of human endothelial cell proliferation; HUVEC proliferation, CellTiter-Glo luminescence, 72 h; stronger effect = lower value; viability, % at 10 µM (by protocol); 86,000 compounds, 1.1% hits;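 active means viability at or below 30%; inactive means viability above 30%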;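 further: 100% = median luminescence of DMSO-only cell control wells on each plate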
ERb SRC1 inh: ER-beta (human) coactivator binding inhibition; Q92731; TR-FRET ER-beta LBD / SRC1-Cy5 peptide binding; receptor agonist-loaded with 1 µM estradiol; inhibition, % at 25.6 µM; 86,000 compounds, 1.3% hits; AID 633;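 active means compounds whose percent inhibition of the receptor-coactivator binding signal exceeds about 50% in the single-dose screen, limit read from the data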;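 further: 0% = receptor plus peptide wells without compound and 100% = peptide-only wells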
Fibroblast inh: blocks proliferation of human lung fibroblasts. LL 47 human lung fibroblast viability, ATP luminescence; stronger effect = lower value. viability, % at 10 µM. 85,000 compounds, 1.1% hits;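 active means viability at or below 50% in the single dose screen; inactive means viability above 50%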;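 further: compound exposure lasted 72 h before the ATP readout; 100% = median luminescence of untreated cell-only wells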
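Assay system: human lung fibroblast line LL 47, low passage. Input: 1,150 fibroblasts seeded per well. Times: overnight cell rest, 72 h compound treatment at 37 °C. Evaluation: % viability of median cell-only signal. Technique: luminescent ATP detection, CellTiter-Glo. Control set: cell-only wells, no compound.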
ERa SRC1 pot: enhances coactivator binding to human estrogen receptor alpha; P03372; TR-FRET ERalpha-LBD/SRC-Cy5 coactivator binding, 2 h; 100 = basal binding, no effect; coactivator binding (% of control), % at 25.6 µM; 86,000 compounds, 1.3% hits; AID 639; in the data active means activity above about 200%;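 further: binding measured in presence of low estradiol as agonist stimulus; 0% = peptide alone without receptor and 100% = receptor with peptide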
H69AR growth 86K: growth inhibitors of human H69AR lung tumor cells; H69AR lung tumor viability, ATP luminescence, 72 h; stronger effect = lower value; viability, % at 10 µM; 85,000 compounds, 6% hits; AID 598;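 active means viability at or below 40%; inactive means viability above 40%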;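 further: multidrug resistant small cell line overexpressing MRP-1 efflux transporter; 100% = mean luminescence of untreated control wells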
* hit, by the source's call; nt = no result shown; [ ] = another dose, or the depositor's remark. Rows were chosen to be rich in hits. Some 9.2% of all compounds tested hit in one or more screens of this group.

SMILES | ERa coact inh | HUVEC prolif 384 | ERb SRC1 inh | Fibroblast inh | ERa SRC1 pot | H69AR growth 86K
NC1=NC2(CCC(c3ccccc3)CC2)n2c(nc3ccccc32)N1 (configuration not stated) | 10 | 62 | -14 | 87 | 75 | 8.7*
CCOC(=O)N1CCC(N2CCN(S(=O)(=O)c3ccc(Cl)cc3)CC2)CC1 | -3 | 100 | -2 | 98 | 98 | 27*
CCC(C)(C)n1nnnc1C(c1cc(OC)ccc1OC)N1CCC(C(N)=O)CC1 (configuration not stated) | -4 | 98 | -7 | 103 | 101 | 85
CCOC(=O)/C(=N/Nc1ccccc1)c1csc(Nc2ccccc2)n1 | 7 | 81 | 5 | 92 | 95 | 11*
Nc1ccc(Sc2nnnn2-c2ccccc2)c(Cl)c1 | -6 | 100 | -10 | 100 | 109 | 99
COc1ccc2c(c1OC)C(=O)NC(C)=C(C(=O)OC(C)(C)C)C2O (configuration not stated) | -2 | 102 | -3 | 97 | 98 | 98
CCC(=O)N1CCN(c2ccc(NC(=O)COc3ccccc3Cl)cc2)CC1 | -4 | 80 | -10 | 94 | 115 | 75
COc1ccccc1NC(=O)c1cc(Sc2nncn2C)nc2ccccc12 | -10 | 103 | -16 | 96 | 124 | 68
COc1ccc(OC)c(C2=Nn3c(nnc3C3CCCCC3)SC2)c1 | 1 | 91 | -3 | 94 | 75 | 103
O=C(CSc1ncnc2c1oc1ccccc12)Nc1cccc(C(F)(F)F)c1 | 24 | 45 | 19 | 95 | 188 | 17*
Cc1ccsc1/C=C1\CCc2ccccc2C1=O | -2 | nt | -10 | nt | 119 | nt
Cc1ccc2cc(CN(CC3CCCO3)C(=O)NC3CCCCC3)c(=O)[nH]c2c1C (configuration not stated) | -4 | 83 | 0 | 82 | 131 | 28*
CCn1cc(C(=O)OCC(=O)NCc2ccc3c(c2)OCO3)c(=O)c2ccc(C)nc21 | 6 | 91 | 11 | 106 | 112 | 11*
Cc1cc(C)n(/N=C/c2ccccc2)c(=O)c1C#N | -2 | 98 | -3 | 97 | 134 | 96
Cc1c(CN(C)C)c2c(n1Cc1ccccc1)C(=O)c1ccc(Br)cc1-2 | -13 | 22* | 2 | 46* | 100 | 5.5*
CCN(CC)S(=O)(=O)c1ccc2c(c1)C(=NO)c1cc(S(=O)(=O)N(CC)CC)ccc1-2 | 35 | 4.3* | 28 | 38* | 108 | 2.6*
O=C(CCn1nnc2ccccc2c1=O)N[C@H](C(=O)O)c1ccccc1 | -4 | 86 | -1 | 94 | 112 | 102
Clc1ccc(-c2nc(-c3ccccn3)no2)cc1Cl | 27 | 60 | 17 | 91 | 265* | 83
CCSc1nnc(NC(=O)c2ccc(Br)s2)s1 | 8 | 83 | 28 | 83 | 396*[fluorescence artefact?] | 87
O=C(NCc1ccco1)NC12CC3CC(CC(C3)C1)C2 | 0 | 116 | 4 | 95 | 100 | 91
Cc1c(Cl)cccc1Nc1nc(N)nc(CSc2ncccn2)n1 | 2 | 100 | -3 | 85 | 103 | 1.4*
Cc1cccc(Nc2nn3c(=O)c4ccccc4nc3s2)c1 | 66*[fluorescence artefact?] | 97 | 58*[fluorescence artefact?] | 107 | 221*[fluorescence artefact?] | 105
Cc1ccc(C(c2nnnn2CCC(C)C)N2CCN(C)CC2)cc1 (configuration not stated) | -6 | 71 | 7 | 91 | 106 | 104
CCCCNC(=O)NC1(C(F)(F)F)Oc2ccccc2O1 | -5 | 64 | 1 | 93 | 103 | 22*
COc1ccc(/C=N\NS(=O)(=O)c2ccc(Cl)cc2)cc1COc1ccccc1[N+](=O)[O-] | -5 | 77 | -3 | 103 | 116 | 93
SMILES | ERa coact inh | HUVEC prolif 384 | ERb SRC1 inh | Fibroblast inh | ERa SRC1 pot | H69AR growth 86K
Cc1cc(-c2ccco2)c(C#N)c2nc3ccccc3n12 | 81*[fluorescence artefact?] | 97 | 48 | 93 | 86 | 53
O=C(C#Cc1ccccc1)c1cccc([N+](=O)[O-])c1 | -4 | 45 | 2 | 18* | 79 | 1.4*
CN1C(=O)c2ccccc2C(C(=O)NCC2CCCO2)C1c1c[nH]c2ccccc12 (configuration not stated) | -6 | 96 | 81*[fluorescence artefact?] | 90 | 97 | 94
CCCn1c(=NC(C)=O)c(C#N)cc2c(=O)n3cccc(C)c3nc21 | 54*[fluorescence artefact?] | 106 | 47 | 96 | 59 | 67
CCOc1cc(C#N)c(NC(=O)c2ccnn2C)cc1OCC | 8 | 111 | 15 | 97 | 99 | 83
COc1cc(NS(=O)(=O)c2ccc(Br)s2)cc(OC)c1 | -9 | 90 | -8 | 90 | 110 | 88
c1ccc(-c2nnc3sc(Cc4cccs4)nn23)cc1 | 64*[fluorescence artefact?] | 89 | 57* | 95 | 46 | 85
Cc1ccc(-n2nnc3c(=O)n(Cc4cccc(C)c4)cnc32)cc1 | 10 | 106 | 5 | 99 | 159 | 102
COc1ccc(N2CCN(c3nc4c(c(=O)n(C)c(=O)n4C)n3Cc3ccccc3)CC2)cc1 | -24 | 94 | 3 | 97 | 92 | 87
Cn1c(=O)[nH]c(=O)c2c1nc(CN1CCN(c3cccc(Cl)c3)CC1)n2Cc1ccccc1Cl | -2 | 59 | -9 | 83 | 102 | 12*
FC(F)Sc1ccc(NC(=S)NCC2CCCCC2)cc1 | 2 | 43 | -9 | 83 | 111 | 5.1*
O=C(CSc1nc2c(c(=O)n1-c1ccc(Br)cc1)SCC2)NCc1ccco1 | 18 | 85 | 11 | 101 | 91 | 77
Cc1noc(C)c1C(=O)NCc1ccco1 | -12 | 106 | 7 | 122 | 97 | 105
Cc1cc(C)c(S(=O)(=O)N(C2=NCCS2)S(=O)(=O)c2c(C)cc(C)cc2C)c(C)c1 | 28 | 103 | 5 | 101 | 105 | 22*
CC(O)CNc1nc2ccccc2n1-c1ncnc2sc3c(c12)CCC3 (configuration not stated) | -1 | 53 | -4 | 81 | 94 | 38*
Cc1ccc(-c2nn(CC(=O)NCc3cc(-c4nn(C)c(=O)c5ccccc45)ccc3C)c(=O)c3ccccc23)cc1 | 88*[fluorescence artefact?] | 4.1* | 64*[fluorescence artefact?] | 4.9* | 66 | 2.1*
CC(C)Cn1c(CN2CCCCC2C)nc2c1c(=O)n(C)c(=O)n2C (configuration not stated) | 10 | 100 | 38 | 99 | 89 | 88
CC(=O)c1sc(N2C(=O)c3oc4ccccc4c(=O)c3C2c2ccc(C)o2)nc1C (configuration not stated) | 64* | 101 | 16 | 87 | 82 | 9.4*
O=C(O)CC(CC(=O)Nc1nncs1)c1ccccc1 (configuration not stated) | -5 | 105 | -9 | 99 | 137 | 98
c1ccc(N(c2ccccc2)c2nc(N3CCOCC3)nc(N3CCOCC3)n2)cc1 | -5 | 84 | 5 | 93 | 102 | 52
c1ccc(OCc2nnc3sc(C4COc5ccccc5O4)nn23)cc1 (configuration not stated) | 58* | 102 | 60* | 105 | 106 | 88
O=c1c2ccccc2nc2c3ccccc3c(NCCN3CCOCC3)nn12 | -8 | 36 | 2 | 33* | 92 | 19*
CCN1CCN(C(=O)C2CCC(CNS(=O)(=O)c3ccccc3)CC2)CC1 (configuration not stated) | -5 | 80 | -1 | 100 | 101 | 102
